Activity calls are given as the source filed them. No cut-off for these calls is given here.
Experiments:
[1] = Cytotoxicity against mouse B78H1 cells under dark condition after 24 hrs by resazurin proliferation assay; type: cell-based; conditions: b78h1, 24 h
Method in brief: (§1)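 Cells were seeded to reach plateau growth: HeLa and B78-H1 at 5000, HepG2 and MCF-7 at 7000 cells/well. They were exposed to increasing squaraine concentrations in the dark, with compound from DMSO diluted in medium (final DMSO <0.2%). Viability was measured by resazurin fluorescence as RFU treated/RFU untreated × 100. Values are means ± SDs of three independent experiments.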

HeLa [2] = experiment: Photocytotoxicity against human HeLa cells treated for 3 hrs followed by 15 J/mc2 irradiation measured 24 hrs after irradiation by resazurin proliferation assay; type: functional
Method in brief: (§2)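 Cells were seeded to reach plateau growth: HeLa and B78-H1 at 5000, HepG2 and MCF-7 at 7000 cells/well. They were incubated 3 h with increasing squaraine concentrations (DMSO stock, final DMSO <0.2%, DMSO-matched control), then irradiated 30 min with a metal halogen lamp (15 J/cm2). Resazurin proliferation was read 24 h later as % of untreated fluorescence. IC50 was estimated from dose-response plots; means ± SDs of three independent experiments.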

HeLa [3] = experiment: Cellular uptake in human HeLa cells assessed as localization to cytoplasm at 1 uM after 4 hrs by confocal laser microscopy; type: ADME, cell-based
Method in brief: (§3)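 HeLa cells seeded (2 × 10^5) on coverslips, treated 24 h later with squaraine for 3 h (figure legend states 4 h), then irradiated with a metal halogen white lamp at 15 J/cm2. Cells were fixed with PFA, permeabilized with Triton X-100 (0.1% in PBS) and nuclei stained with Hoechst. Localization was imaged by confocal laser microscopy.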

HepG2 [4] = experiment: Cytotoxicity against human HepG2 cells under dark condition at 5 uM after 24 hrs by resazurin proliferation assay; type: cell-based; conditions: hepg2, 24 h; method in brief: as §1
HeLa [5] = experiment: Photocytotoxicity against human HeLa cells assessed as necrotic cells at 1.5 uM for 3 hrs followed by 15 J/mc2 measured 72 hrs irradiation by propidium iodide staining; type: functional, cell-based
Method in brief: (§4)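 HeLa cells (2.5 × 10^5, six-well) were treated with squaraine the next day and photoactivated. The medium was then replaced with fresh medium containing Hoechst and PI (both 2 μg/mL). Living cells were time-lapse imaged at 37 °C, 5% CO2 over 72 h, with necrotic (PI-red, swollen) and apoptotic (shrinkage, blebbing, apoptotic bodies) morphology scored. Controls had no squaraine.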

HeLa [6] = experiment: Cellular uptake in human HeLa cells assessed as localization to nucleus at 1 uM after 4 hrs by confocal laser microscopy; type: ADME, cell-based; method in brief: as §3
[7] = Cytotoxicity against mouse B78H1 cells under dark condition at 5 uM after 24 hrs by resazurin proliferation assay; type: cell-based; conditions: b78h1, 24 h; method in brief: as §1
MCF7 [8] = experiment: Photocytotoxicity against human MCF7 cells assessed as induction of lipid peroxidation-mediated malondialdehyde production at 1.8 uM for 3 hrs followed by 15 J/mc2 irradiation by TBARS assay relative to untreated control; type: functional, cell-based
Mus musculus [9] = experiment: Toxicity in C57BL/6 mouse bearing mouse B78H1 cells assessed as behavioral changes at 3 umol/kg, iv measured for 1 week; type: organism-based; conditions: in vivo, 168 h
Method in brief: (§5)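 Squaraine given to mice at 3 μmol/kg (the dose used for PDT experiments), formulated in small unilamellar dioleoylphosphatidylcholine liposomes and injected.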

MCF7 [10] = experiment: Cytotoxicity against human MCF7 cells under dark condition after 24 hrs by resazurin proliferation assay; type: cell-based; conditions: mcf7, 24 h; method in brief: as §1
Mus musculus [11] = experiment: Toxicity in C57BL/6 mouse bearing mouse B78H1 cells assessed as mortality at 3 umol/kg, iv measured after 1 week; type: organism-based; conditions: in vivo, 168 h; method in brief: as §5
MCF7 [12] = experiment: Cytotoxicity against human MCF7 cells under dark condition at 5 uM after 24 hrs by resazurin proliferation assay; type: cell-based; conditions: mcf7, 24 h; method in brief: as §1
HepG2 [13] = experiment: Cytotoxicity against human HepG2 cells under dark condition after 24 hrs by resazurin proliferation assay; type: cell-based; conditions: hepg2, 24 h; method in brief: as §1
HeLa [14] = experiment: Cytotoxicity against human HeLa cells under dark condition after 24 hrs by resazurin proliferation assay; type: cell-based; method in brief: as §1
HeLa [15] = experiment: Induction of apoptosis in human HeLa cells assessed as caspase 3/7 activation at 1.5 uM for 3 hrs followed by 15 J/mc2; type: functional, cell-based
Method in brief: (§6)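 HeLa cells (5000/well) were incubated 3 h with squaraine and irradiated at 15 J/cm2. Caspase-3/7 activity was measured 2.5, 16 and 22 h after light using a homogeneous fluorogenic reagent (substrate 1:100 in buffer, 1:1 with sample), with ex 485/em 530 nm. Values are means ± SDs of at least two independent experiments.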

HepG2 [16] = experiment: Photocytotoxicity against human HepG2 cells treated for 3 hrs followed by 15 J/mc2 irradiation measured 24 hrs after irradiation by resazurin proliferation assay; type: functional; method in brief: as §2
HeLa [17] = experiment: Photocytotoxicity against human HeLa cells assessed as necrotic cells at 1.5 uM for 3 hrs followed by 15 J/mc2 irradiation by annexin V/propidium iodide staining-based FACS flow cytometry (Rvb=1.0%); type: functional
HeLa [18] = experiment: Photocytotoxicity against human HeLa cells assessed as induction of lipid peroxidation-mediated malondialdehyde production at 1.8 uM for 3 hrs followed by 15 J/mc2 irradiation by TBARS assay relative to untreated control; type: functional
HeLa [19] = experiment: Induction of apoptosis in human HeLa cells assessed as apoptotic bodies at 1.5 uM for 3 hrs followed by 15 J/mc2 measured 72 hrs irradiation by propidium iodide staining; type: functional, cell-based; method in brief: as §4
HUVEC = experiment: Cytotoxicity against HUVEC cells under dark condition after 24 hrs by resazurin proliferation assay; type: cell-based; conditions: human
MCF7 [20] = experiment: Photocytotoxicity against human MCF7 cells assessed as induction of lipid peroxidation-mediated malondialdehyde production at 9.6 uM for 3 hrs followed by 15 J/mc2 irradiation by TBARS assay relative to untreated control; type: functional, cell-based
HeLa [21] = experiment: Cytotoxicity against human HeLa cells under dark condition at 5 uM after 24 hrs by resazurin proliferation assay; type: cell-based; method in brief: as §1
MCF7 [22] = experiment: Photocytotoxicity against human MCF7 cells treated for 3 hrs followed by 15 J/mc2 irradiation measured 24 hrs after irradiation by resazurin proliferation assay; type: functional; method in brief: as §2
HeLa [23] = experiment: Photocytotoxicity against human HeLa cells assessed as cell growth arrest at 1.5 uM for 3 hrs followed by 15 J/mc2 irradiation measured 72 hrs after irradiation by resazurin proliferation assay; type: functional, cell-based
Method in brief: (§7)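 HeLa cells were given squaraine, irradiated with light (15 J/cm2), and followed for up to 72 h after light treatment for proliferation. Controls were cells treated only with light.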

[24] = Photocytotoxicity against mouse B78H1 cells treated for 3 hrs followed by 15 J/mc2 irradiation measured 24 hrs after irradiation by resazurin proliferation assay; type: functional; method in brief: as §2
HeLa [25] = experiment: Photocytotoxicity against human HeLa cells assessed as apoptotic cells at 1.5 uM for 3 hrs followed by 15 J/mc2 irradiation by annexin V/propidium iodide staining-based FACS flow cytometry (Rvb=1.3%); type: functional
HeLa [26] = experiment: Cellular uptake in human HeLa cells assessed as localization to cytoplasm at 8 uM after 4 hrs by confocal laser microscopy; type: ADME, cell-based; method in brief: as §3
HeLa [27] = experiment: Photocytotoxicity against human HeLa cells assessed as induction of lipid peroxidation-mediated malondialdehyde production at 9.6 uM for 3 hrs followed by 15 J/mc2 irradiation by TBARS assay relative to untreated control; type: functional
HeLa [28] = experiment: Photocytotoxicity against human HeLa cells assessed as apoptotic cells at 9.6 uM for 3 hrs followed by 15 J/mc2 irradiation by annexin V/propidium iodide staining-based FACS flow cytometry (Rvb=1.3%); type: functional
HeLa [29] = experiment: Induction of apoptosis in human HeLa cells assessed as caspase 3/7 activation at 9.6 uM for 3 hrs followed by 15 J/mc2; type: functional, cell-based; method in brief: as §6
HeLa [30] = experiment: Photocytotoxicity against human HeLa cells assessed as necrotic cells at 9.6 uM for 3 hrs followed by 15 J/mc2 measured 72 hrs irradiation by propidium iodide staining; type: functional, cell-based; method in brief: as §4
HeLa [31] = experiment: Photocytotoxicity against human HeLa cells assessed as necrotic cells at 9.6 uM for 3 hrs followed by 15 J/mc2 irradiation by annexin V/propidium iodide staining-based FACS flow cytometry (Rvb=1.0%); type: functional
HeLa [32] = experiment: Induction of apoptosis in human HeLa cells assessed as apoptotic bodies at 9.6 uM for 3 hrs followed by 15 J/mc2 measured 72 hrs irradiation by propidium iodide staining; type: functional, cell-based; method in brief: as §4
HeLa [33] = experiment: Cellular uptake in human HeLa cells assessed as localization to nucleus at 8 uM after 4 hrs by confocal laser microscopy; type: ADME, cell-based; method in brief: as §3
HeLa [34] = experiment: Photocytotoxicity against human HeLa cells assessed as cell growth arrest at 9.6 uM for 3 hrs followed by 15 J/mc2 irradiation measured 72 hrs after irradiation by resazurin proliferation assay; type: functional, cell-based; method in brief: as §7

## CCCCCCN1/C(=C/C2=C([O-])C(=C\c3sc4ccccc4[n+]3CCCCCC)/C2=O)Sc2ccccc21
[1]
  Activity: Non-toxic
HeLa [2]
  Activity: 80%
HeLa [3]
  Drug uptake: Active
HepG2 [4]
  Activity: Toxic
HeLa [5]
  Activity: Active
HeLa [6]
  Drug uptake: Not Active
[7]
  Activity: Toxic
MCF7 [8]
  Activity: Active
Mus musculus [9]
  Activity: Non-toxic
MCF7 [10]
  Activity: Non-toxic
Mus musculus [11]
  Activity: Non-toxic
MCF7 [12]
  Activity: Toxic
HepG2 [13]
  Activity: Non-toxic
HeLa [14]
  Activity: Non-toxic
HeLa [15]
  Activity: Active
HepG2 [16]
  Activity: 80%
HeLa [17]
  Activity: 9.5%
HeLa [18]
  fold change (FC): 4
HeLa [19]
  Activity: Active
HUVEC
  Activity: Non-toxic
MCF7 [20]
  Activity: Active
HeLa [21]
  Activity: Toxic
MCF7 [22]
  Activity: 80%
HeLa [23]
  Activity: Active
[24]
  Activity: 80%
HeLa [25]
  Activity: 3.9%

## CCCCCC[n+]1c(/C=C2\C(=O)C(c3ccc(-c4ccc(-c5ccc(C6=C([O-])/C(=C\c7sc8ccccc8[n+]7CCCCCC)C6=O)s5)s4)s3)=C2[O-])sc2ccccc21
HeLa [26]
  Drug uptake: Active
HeLa [27]
  fold change (FC): 4
MCF7 [8]
  Activity: Active
HeLa [28]
  Activity: 8.8%
HeLa [29]
  Activity: Active
HeLa [30]
  Activity: Active
HeLa [31]
  Activity: 25.9%
MCF7 [20]
  Activity: Active
HeLa [32]
  Activity: Active
HeLa [33]
  Drug uptake: Not Active
HeLa [34]
  Activity: Active

Reference: ChEMBL document CHEMBL1154927, “Photooxidation and Phototoxicity of pi-extended squaraines” (J Med Chem, 2010)
